Laboratory results reported in ChEMBL document CHEMBL3351628, “2,4,5-Trisubstituted thiazole derivatives: a novel and potent class of non-nucleoside inhibitors of wild type and mutant HIV-1 reverse transcriptase” (Eur J Med Chem, 2014).
The source made the active and inactive calls. The rule behind the calls is not given here.

Columns and labels:
[1] = tested on: Human immunodeficiency virus 1; test: Antiviral activity against HIV1 harboring reverse transcriptase K103N/P225H double mutant infected in HEK293T cells transfected with plasmid VSV-G/pNL4-3.luc.R-E- assessed as inhibition of viral replication after 48 hrs by luciferase reporter gene assay; type: functional, organism-based, HEK-293T; conditions: Human immunodeficiency virus 1, HEK-293T, 48 h
In short: (§1)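 VSV-G-pseudotyped single-cycle virus: VSVG plasmid plus env-deficient pNL4-3.luc.R⁻E⁻ vector (wild type or RT-mutant) co-transfected into HEK 293T by calcium phosphate. Medium changed at 16 h, supernatant collected 48 h post-transfection, normalised by p24 ELISA to 0.2 ng p24/mL. HEK 293T targets seeded a day ahead; compound added 15 min before virus. Cells lysed 48 h post-infection, luciferase read. IC50 from dose–infectivity curves.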

[2] = tested on: Human immunodeficiency virus 1; test: Antiviral activity against HIV1 harboring reverse transcriptase K103N/P225H double mutant infected in HEK293T cells transfected with plasmid VSV-G/pNL4-3.luc.R-E- assessed as inhibition of viral replication after 48 hrs by luciferase reporter gene assay relative HIV1; type: functional, HEK-293T
[3] = tested on: Human immunodeficiency virus 1; test: Antiviral activity against HIV1 harboring reverse transcriptase K103N/G190A double mutant infected in HEK293T cells transfected with plasmid VSV-G/pNL4-3.luc.R-E- assessed as inhibition of viral replication after 48 hrs by luciferase reporter gene assay; type: functional, organism-based, HEK-293T; conditions: Human immunodeficiency virus 1, HEK-293T, 48 h; in short: as §1
[4] = tested on: Human immunodeficiency virus 1; test: Antiviral activity against HIV1 harboring reverse transcriptase K103N/G190A double mutant infected in HEK293T cells transfected with plasmid VSV-G/pNL4-3.luc.R-E- assessed as inhibition of viral replication after 48 hrs by luciferase reporter gene assay relative HIV1; type: functional, HEK-293T
[5] = tested on: Human immunodeficiency virus 1; test: Antiviral activity against HIV1 harboring reverse transcriptase K103N/V108I double mutant infected in HEK293T cells transfected with plasmid VSV-G/pNL4-3.luc.R-E- assessed as inhibition of viral replication after 48 hrs by luciferase reporter gene assay; type: functional, organism-based, HEK-293T; conditions: Human immunodeficiency virus 1, HEK-293T, 48 h; in short: as §1
[6] = tested on: Human immunodeficiency virus 1; test: Antiviral activity against HIV1 harboring reverse transcriptase K103N/V108I double mutant infected in HEK293T cells transfected with plasmid VSV-G/pNL4-3.luc.R-E- assessed as inhibition of viral replication after 48 hrs by luciferase reporter gene assay relative HIV1; type: functional, HEK-293T
[7] = Retention time of the compound by HPLC analysis; type: physicochemical
[8] = tested on: Human immunodeficiency virus 1; test: Antiviral activity against HIV1 infected in 293T cells assessed as time of 50% failure; type: functional
[9] = tested on: Human immunodeficiency virus 1; test: Antiviral activity against wild type HIV1 infected in HEK293T cells transfected with plasmid VSV-G/pNL4-3.luc.R-E- assessed as inhibition of viral replication after 48 hrs by luciferase reporter gene assay; type: functional, organism-based, HEK-293T; in short: as §1
HEK-293T = test: Cytotoxicity against HEK293T cells at 10 uM after 48 hrs; type: cell-based; conditions: human
In short: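 HEK 293T cells incubated 48 h with compound at final 10 μM under the antiviral culture conditions, without virus. Viability read with a cell proliferation assay kit.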

[10] = tested on: Human immunodeficiency virus 1; test: Antiviral activity against HIV1 harboring reverse transcriptase K103N mutant infected in HEK293T cells transfected with plasmid VSV-G/pNL4-3.luc.R-E- assessed as inhibition of viral replication after 48 hrs by luciferase reporter gene assay; type: functional, organism-based, HEK-293T; conditions: Human immunodeficiency virus 1, HEK-293T, 48 h; in short: as §1
[11] = tested on: Human immunodeficiency virus 1; test: Antiviral activity against HIV1 harboring reverse transcriptase K103N mutant infected in HEK293T cells transfected with plasmid VSV-G/pNL4-3.luc.R-E- assessed as inhibition of viral replication after 48 hrs by luciferase reporter gene assay relative HIV1; type: functional, HEK-293T
[12] = tested on: Human immunodeficiency virus 1; test: Antiviral activity against HIV1 harboring reverse transcriptase Y181C mutant infected in HEK293T cells transfected with plasmid VSV-G/pNL4-3.luc.R-E- assessed as inhibition of viral replication after 48 hrs by luciferase reporter gene assay; type: functional, organism-based, HEK-293T; conditions: Human immunodeficiency virus 1, HEK-293T, 48 h; in short: as §1
[13] = tested on: Human immunodeficiency virus 1; test: Antiviral activity against HIV1 harboring reverse transcriptase Y181C mutant infected in HEK293T cells transfected with plasmid VSV-G/pNL4-3.luc.R-E- assessed as inhibition of viral replication after 48 hrs by luciferase reporter gene assay relative HIV1; type: functional, HEK-293T
[14] = tested on: Human immunodeficiency virus 1; test: Antiviral activity against HIV1 harboring reverse transcriptase […]/K103N double mutant infected in HEK293T cells transfected with plasmid VSV-G/pNL4-3.luc.R-E- assessed as inhibition of viral replication after 48 hrs by luciferase reporter gene assay; type: functional, organism-based, HEK-293T; conditions: Human immunodeficiency virus 1, HEK-293T, 48 h; in short: as §1
[15] = tested on: Human immunodeficiency virus 1; test: Antiviral activity against HIV1 harboring reverse transcriptase […]/K103N double mutant infected in HEK293T cells transfected with plasmid VSV-G/pNL4-3.luc.R-E- assessed as inhibition of viral replication after 48 hrs by luciferase reporter gene assay relative HIV1; type: functional, HEK-293T
[16] = tested on: Human immunodeficiency virus 1; test: Antiviral activity against HIV1 harboring reverse transcriptase Y188L mutant infected in HEK293T cells transfected with plasmid VSV-G/pNL4-3.luc.R-E- assessed as inhibition of viral replication after 48 hrs by luciferase reporter gene assay; type: functional, organism-based, HEK-293T; conditions: Human immunodeficiency virus 1, HEK-293T, 48 h; in short: as §1
[17] = tested on: Human immunodeficiency virus 1; test: Antiviral activity against HIV1 harboring reverse transcriptase Y188L mutant infected in HEK293T cells transfected with plasmid VSV-G/pNL4-3.luc.R-E- assessed as inhibition of viral replication after 48 hrs by luciferase reporter gene assay relative HIV1; type: functional, HEK-293T
[18] = tested on: Human immunodeficiency virus 1; test: Antiviral activity against HIV1 at 10 uM; type: functional, organism-based
[19] = Human immunodeficiency virus 1, HEK-293T, 48 h, read-out: IC50

Compound: COc1ccc(CNc2nc(-c3ccc(F)cc3F)c(Cc3ccccc3)s2)cc1
- IC50 [1]: 3.59 µM
- fold change (FC) [2]: 56.1
- IC50 [3]: 0.4 µM
- fold change (FC) [4]: 6.3
- IC50 [5]: 1.84 µM
- fold change (FC) [6]: 28.8
- Retention_time [7]: 17.37 min
- Time [8]: 8.6 h
- IC50 [9, 19]: 0.064 µM
- Activity (HEK-293T): Non-toxic
- IC50 [10]: 0.41 µM
- fold change (FC) [11]: 6.4
- IC50 [12]: 1.46 µM
- fold change (FC) [13]: 22.8
- IC50 [14]: 5.36 µM
- fold change (FC) [15]: 83.8
- IC50 [16]: > 10 µM
- fold change (FC) [17]: >156

Compound: COc1ccc(CNc2nc(-c3ccccc3F)c(Cc3ccccc3)s2)cc1
- IC50 [1]: 4.81 µM
- fold change (FC) [2]: 77.6
- IC50 [3]: 0.16 µM
- fold change (FC) [4]: 2.6
- IC50 [5]: 4.73 µM
- fold change (FC) [6]: 76.3
- Retention_time [7]: 24.29 min
- Time [8]: 8.6 h
- IC50 [9, 19]: 0.062 µM
- Activity (HEK-293T): Non-toxic
- IC50 [10]: 0.54 µM
- fold change (FC) [11]: 8.7
- IC50 [12]: 1.26 µM
- fold change (FC) [13]: 20.3
- IC50 [14]: 5.24 µM
- fold change (FC) [15]: 84.5
- IC50 [16]: > 10 µM
- fold change (FC) [17]: >161

Compound: COc1ccc(-c2nc(N(C)C)sc2Cc2ccccc2)cc1
- Retention_time [7]: 35.28 min
- inhibition [18]: inactive
- IC50 ([9]; hek-293t): Not Active
- Activity (HEK-293T): Non-toxic

Compound: COc1ccc(CNc2nc(-c3ccccc3Cl)c(Cc3ccccc3)s2)cc1
- IC50 [1]: 0.78 µM
- fold change (FC) [2]: 17
- IC50 [3]: 4.18 µM
- fold change (FC) [4]: 90.9
- IC50 [5]: 0.82 µM
- fold change (FC) [6]: 17.8
- Retention_time [7]: 26.43 min
- Time [8]: 9 h
- IC50 [9, 19]: 0.046 µM
- Activity (HEK-293T): Non-toxic
- IC50 [10]: 0.24 µM
- fold change (FC) [11]: 5.2
- IC50 [12]: 0.79 µM
- fold change (FC) [13]: 17.2
- IC50 [14]: 5.11 µM
- fold change (FC) [15]: 111
- IC50 [16]: > 10 µM
- fold change (FC) [17]: >217
